ChEMBL document CHEMBL1150302, “Aminoacyl-tRNA synthetase inhibitors as potent and synergistic immunosuppressants” (J Med Chem, 2008)
The source made the active and inactive calls. No cut-off for these calls is given here.

How the values were obtained:
PBMC [1] = experiment: Immunosuppressive activity against human PBMC assessed as inhibition of allogenic mixed lymphocyte reaction upto 10 uM; assay type: functional, cell-based
Outline: (§1)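 Responder cells taken from the Ficoll-plasma interface, washed three times (0.12 × 10⁶), cocultured for 6 days with mitomycin C-treated RPMI 1788 stimulator cells (0.045 × 10⁶) and compound in RPMI 1640 with 10% fetal calf serum. Pulsed after five days with 1 µCi methyl-³H thymidine, harvested 18 h later and counted. cpm converted to % inhibition versus compound-free MLR.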

PBMC [2] = experiment: Immunosuppressive activity against human PBMC assessed as inhibition of allogenic mixed lymphocyte reaction; assay type: functional, cell-based; outline: as §1
PBMC [3] = experiment: Immunosuppressive activity against human PBMC assessed as inhibition of allogenic mixed lymphocyte reaction at 0.1 uM; assay type: functional; outline: as §1
PBMC [4] = experiment: Immunosuppressive activity against human PBMC assessed as inhibition of allogenic mixed lymphocyte reaction at 0.5 uM; assay type: functional; outline: as §1
PBMC [5] = experiment: Immunosuppressive activity against human PBMC assessed as inhibition of allogenic mixed lymphocyte reaction at 0.01 uM; assay type: functional; outline: as §1
PBMC [6] = experiment: Immunosuppressive activity against human PBMC assessed as inhibition of allogenic mixed lymphocyte reaction at 0.06 uM; assay type: functional; outline: as §1
PBMC [7] = experiment: Immunosuppressive activity against human PBMC assessed as inhibition of allogenic mixed lymphocyte reaction at 0.08 uM; assay type: functional; outline: as §1
PBMC [8] = experiment: Immunosuppressive activity against human PBMC assessed as inhibition of allogenic mixed lymphocyte reaction at 0.0004 uM; assay type: functional; outline: as §1
PBMC [9] = experiment: Immunosuppressive activity against human PBMC assessed as inhibition of allogenic mixed lymphocyte reaction at 0.0008 uM; assay type: functional; outline: as §1
PBMC [10] = experiment: Immunosuppressive activity against human PBMC assessed as inhibition of allogenic mixed lymphocyte reaction at 1.0 uM; assay type: functional; outline: as §1

## C/C(=C\C(=O)OCCCCCCCCC(=O)O)C[C@@H]1OC[C@H](C[C@@H]2O[C@H]2[C@@H](C)[C@H](C)O)[C@@H](O)[C@H]1O
PBMC [1]
  Activity: inactive

## C[C@@H](O)[C@H](N)C(=O)NS(=O)(=O)OC[C@H]1O[C@@H](n2cnc3c(N)ncnc32)[C@H](O)[C@@H]1O
PBMC [2]
  IC50: 5.2 µM

## Nc1ncnc2c1ncn2[C@@H]1O[C@H](COS(=O)(=O)NC(=O)[C@@H](N)Cc2cnc[nH]2)[C@@H](O)[C@H]1O
PBMC [2]
  IC50: 1 µM
PBMC [3]
  inhibition at 0.1 µM: 12.4%

## Nc1ncnc2c1ncn2[C@@H]1O[C@H](COS(=O)(=O)NC(=O)[C@@H]2CCCN2)[C@@H](O)[C@H]1O
PBMC [4]
  inhibition at 0.5 µM: 18.6%
PBMC [2]
  IC50: 0.7 µM
PBMC [3]
  inhibition at 0.1 µM: -2.7%

## CC[C@H](N)C(=O)NS(=O)(=O)OC[C@H]1O[C@@H](n2cnc3c(N)ncnc32)[C@H](O)[C@@H]1O
PBMC [2]
  IC50: 5.5 µM

## CC(C)C[C@H](N)C(=O)NS(=O)(=O)OC[C@H]1OC[C@@H](n2cnc3c(N)ncnc32)[C@H](O)[C@@H]1O
PBMC [2]
  IC50: 1 µM

## C/C=C/C[C@@H](C)[C@@H](O)[C@H]1C(=O)N[C@@H](CC)C(=O)N(C)CC(=O)N(C)[C@@H](CC(C)C)C(=O)N[C@@H](C(C)C)C(=O)N(C)[C@@H](CC(C)C)C(=O)N[C@@H](C)C(=O)N[C@H](C)C(=O)N(C)[C@@H](CC(C)C)C(=O)N(C)[C@@H](CC(C)C)C(=O)N(C)[C@@H](C(C)C)C(=O)N1C [CYCLOSPORINE]
PBMC [5]
  inhibition at 0.01 µM: 32%
PBMC [6]
  inhibition at 0.06 µM: 65.7%
PBMC [7]
  inhibition at 0.08 µM: 75.2%

## CSCC[C@H](N)C(=O)NS(=O)(=O)OC[C@H]1O[C@@H](n2cnc3c(N)ncnc32)[C@H](O)[C@@H]1O
PBMC [4]
  inhibition at 0.5 µM: 28.4%
PBMC [2]
  IC50: 0.5 µM

## Nc1ncnc2c1ncn2[C@@H]1CO[C@H](COS(=O)(=O)NC(=O)[C@@H](N)Cc2c[nH]cn2)[C@@H](O)[C@H]1O
PBMC [2]
  IC50: 1.2 µM

## C[C@H](N)C(=O)NS(=O)(=O)OC[C@H]1O[C@@H](n2cnc3c(N)ncnc32)[C@H](F)[C@@H]1O
PBMC [2]
  IC50: 0.4 µM

## Nc1ncnc2c1ncn2[C@@H]1O[C@H](COS(=O)(=O)NC(=O)[C@H](Cc2ccccc2)NCc2ccccc2)[C@@H](O)[C@H]1O
PBMC [2]
  IC50: 0.2 µM
PBMC [3]
  inhibition at 0.1 µM: 31.1%

## Nc1ncnc2c1ncn2[C@@H]1O[C@H](COS(=O)(=O)NC(=O)[C@@H](N)CO)[C@@H](O)[C@H]1O
PBMC [2]
  IC50: 4.8 µM

## Nc1ncnc2c1ncn2[C@@H]1CO[C@H](COS(=O)(=O)NC(=O)[C@@H]2CCCN2)[C@@H](O)[C@H]1O
PBMC [2]
  IC50: 0.75 µM

## Nc1ncnc2c1ncn2[C@@H]1O[C@H](COS(=O)(=O)NC(=O)[C@@H]2CCCN2)[C@@H](O)[C@H]1F
PBMC [2]
  IC50: 0.3 µM

## NC(=O)C[C@H](N)C(=O)NS(=O)(=O)OC[C@H]1O[C@@H](n2cnc3c(N)ncnc32)[C@H](O)[C@@H]1O
PBMC [2]
  IC50: 0.3 µM

## Nc1ncnc2c1ncn2[C@@H]1CO[C@H](COS(=O)(=O)NC(=O)[C@@H](N)Cc2c[nH]cn2)[C@@H](O)C1
PBMC [2]
  IC50: 6.7 µM

## Nc1ncnc2c1ncn2[C@@H]1O[C@H](COS(=O)(=O)NC(=O)[C@@H](N)CCC(=O)O)[C@@H](O)[C@H]1O
PBMC [2]
  IC50: 4.9 µM

## CO[C@H]1C[C@@H]2CC[C@@H](C)[C@@](O)(O2)C(=O)C(=O)N2CCCC[C@H]2C(=O)O[C@H]([C@H](C)C[C@@H]2CC[C@@H](O)[C@H](OC)C2)CC(=O)[C@H](C)/C=C(\C)[C@@H](O)[C@@H](OC)C(=O)[C@H](C)C[C@H](C)/C=C/C=C/C=C/1C [SIROLIMUS]
PBMC [8]
  inhibition at 0.0004 µM: 13.1%
PBMC [9]
  inhibition at 0.0008 µM: 32.5%

## Nc1ncnc2c1ncn2[C@@H]1O[C@H](COS(=O)(=O)NC(=O)[C@@H](N)CS)[C@@H](O)[C@H]1O
PBMC [2]
  IC50: 0.4 µM

## CC(C)[C@H](N)C(=O)NS(=O)(=O)OC[C@H]1O[C@@H](n2cnc3c(N)ncnc32)[C@H](O)[C@@H]1O
PBMC [2]
  IC50: 5.6 µM

## Nc1ncnc2c1ncn2[C@@H]1O[C@H](COS(=O)(=O)NC(=O)[C@@H](N)CC(=O)O)[C@@H](O)[C@H]1O
PBMC [2]
  IC50: 2.4 µM

## CC(C)C[C@H](N)C(=O)NS(=O)(=O)OC[C@H]1OC[C@@H](n2cnc3c(N)ncnc32)C[C@@H]1O
PBMC [2]
  IC50: 6.8 µM

## NC(=O)CC[C@H](N)C(=O)NS(=O)(=O)OC[C@H]1O[C@@H](n2cnc3c(N)ncnc32)[C@H](O)[C@@H]1O
PBMC [2]
  IC50: 0.8 µM

## NCCCC[C@H](N)C(=O)NS(=O)(=O)OC[C@H]1O[C@@H](n2cnc3c(N)ncnc32)[C@H](O)[C@@H]1O
PBMC [10]
  inhibition at 1 µM: 67%
PBMC [2]
  IC50: 1 µM

## CSCC[C@H](N)C(=O)NS(=O)(=O)OC[C@H]1O[C@@H](n2cnc3c(N)ncnc32)[C@H](F)[C@@H]1O
PBMC [2]
  IC50: 0.4 µM

## CC(C)C[C@H](N)C(=O)NS(=O)(=O)OC[C@H]1O[C@@H](n2cnc3c(N)ncnc32)[C@H](F)[C@@H]1O
PBMC [2]
  IC50: 0.45 µM

## CSCC[C@H](N)C(=O)NS(=O)(=O)OC[C@H]1OC[C@@H](n2cnc3c(N)ncnc32)[C@H](O)[C@@H]1O
PBMC [2]
  IC50: 5.2 µM

## C[C@H](N)C(=O)NS(=O)(=O)OC[C@H]1OC[C@@H](n2cnc3c(N)ncnc32)[C@H](O)[C@@H]1O
PBMC [4]
  inhibition at 0.5 µM: 68%
PBMC [2]
  IC50: 0.3 µM

## CC[C@H](C)[C@H](N)C(=O)NS(=O)(=O)OC[C@H]1O[C@@H](n2cnc3c(N)ncnc32)[C@H](O)[C@@H]1O
PBMC [2]
  IC50: 5.6 µM

## C=C(C)CC(N)C(=O)NS(=O)(=O)OC[C@H]1O[C@@H](n2cnc3c(N)ncnc32)[C@H](O)[C@@H]1O (mixture of isomers)
PBMC [2]
  IC50: 0.55 µM

## Nc1ncnc2c1ncn2[C@@H]1CO[C@H](COS(=O)(=O)NC(=O)[C@@H]2CCCN2)[C@@H](O)C1
PBMC [2]
  IC50: 2.8 µM

## Nc1ncnc2c1ncn2[C@@H]1O[C@H](COS(=O)(=O)NC(=O)[C@@H]2CCN2)[C@@H](O)[C@H]1O
PBMC [2]
  IC50: 0.6 µM

## CSCC[C@H](N)C(=O)NS(=O)(=O)OC[C@H]1OC[C@@H](n2cnc3c(N)ncnc32)C[C@@H]1O
PBMC [2]
  IC50: 5.5 µM

## N=C(N)NCCC[C@H](N)C(=O)NS(=O)(=O)OC[C@H]1OC[C@@H](n2cnc3c(N)ncnc32)C[C@@H]1O
PBMC [2]
  IC50: 0.6 µM

## Nc1ncnc2c1ncn2[C@@H]1O[C@H](COS(=O)(=O)NC(=O)[C@@H](N)Cc2c[nH]c3ccccc23)[C@@H](O)[C@H]1O
PBMC [4]
  inhibition at 0.5 µM: 27.6%
PBMC [2]
  IC50: 0.5 µM
PBMC [3]
  inhibition at 0.1 µM: 2.3%

## CCC[C@H](N)C(=O)NS(=O)(=O)OC[C@H]1O[C@@H](n2cnc3c(N)ncnc32)[C@H](O)[C@@H]1O
PBMC [2]
  IC50: 4.7 µM

## N=C(N)NCCC[C@H](N)C(=O)NS(=O)(=O)OC[C@H]1OC[C@@H](n2cnc3c(N)ncnc32)[C@H](O)[C@@H]1O
PBMC [2]
  IC50: 0.6 µM

## Nc1ncnc2c1ncn2[C@@H]1O[C@H](COS(=O)(=O)NC(=O)[C@@H](N)Cc2c[nH]cn2)[C@@H](O)[C@H]1F
PBMC [2]
  IC50: 0.45 µM

## NCC(=O)NS(=O)(=O)OC[C@H]1O[C@@H](n2cnc3c(N)ncnc32)[C@H](O)[C@@H]1O
PBMC [2]
  IC50: 0.8 µM

## Nc1ncnc2c1ncn2[C@@H]1O[C@H](COS(=O)(=O)NC(=O)[C@@H](N)Cc2ccc(O)cc2)[C@@H](O)[C@H]1O
PBMC [2]
  IC50: 5.6 µM

## N=C(N)NCCC[C@H](N)C(=O)NS(=O)(=O)OC[C@H]1O[C@@H](n2cnc3c(N)ncnc32)[C@H](O)[C@@H]1O
PBMC [2]
  IC50: 1 µM

## C[C@H](N)C(=O)NS(=O)(=O)OC[C@H]1O[C@@H](n2cnc3c(N)ncnc32)[C@H](O)[C@@H]1O [ALASA]
PBMC [4]
  inhibition at 0.5 µM: 4.9%
PBMC [2]
  IC50: 1.7 µM
PBMC [3]
  inhibition at 0.1 µM: 6.5%

## Nc1ncnc2c1ncn2[C@@H]1O[C@H](COS(=O)(=O)NC(=O)[C@@H](N)Cc2ccccc2)[C@@H](O)[C@H]1O [PHESA]
PBMC [4]
  inhibition at 0.5 µM: 53.4%
PBMC [2]
  IC50: 1 µM
PBMC [3]
  inhibition at 0.1 µM: 10.7%

## Nc1ncnc2c1ncn2[C@@H]1CO[C@H](COS(=O)(=O)NC(=O)[C@H](Cc2ccccc2)NCc2ccccc2)[C@@H](O)[C@H]1O
PBMC [2]
  IC50: 0.08 µM

## C[C@H](N)C(=O)NS(=O)(=O)OC[C@H]1OC[C@@H](n2cnc3c(N)ncnc32)C[C@@H]1O
PBMC [2]
  IC50: 5.5 µM

## Nc1ncnc2c1ncn2[C@@H]1O[C@H](COS(=O)(=O)NC(=O)[C@@H]2CSCN2)[C@@H](O)[C@H]1O
PBMC [2]
  IC50: 0.55 µM

## CC(C)C[C@H](N)C(=O)NS(=O)(=O)OC[C@H]1O[C@@H](n2cnc3c(N)ncnc32)[C@H](O)[C@@H]1O [LEUSA]
PBMC [4]
  inhibition at 0.5 µM: 16.3%
PBMC [2]
  IC50: 1.1 µM
PBMC [3]
  inhibition at 0.1 µM: 16%
